# Rows were chosen to be rich in hits. Some 9.6% of all compounds tested hit in one or more screens of this group.
# L major viab = inhibitors of Leishmania major promastigote growth; Leishmania major promastigotes, resazurin fluorescence viability; inhibition, % at 10 µM; hit rate 9% among 200,000; AID 1063; in the data active means inhibition above about 50%;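 further: promastigotes grown with compound for 44 hours at 28 °C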
# APP 5UTR inh = APP translation inhibition | inhibition, % at 2 µM | SH-SY5Y APP 5'UTR-luciferase reporter, luminescence | hit rate 0.82% among 190,000;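 active means inhibition above a set limit, derived from the sample mean plus 3 SD, cut at about 45% in these data; inconclusive means one replicate passes the limit while the other fails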
# MT stabilize HCS = microtubule stabilizers in HeLa cells. HeLa tubulin immunostaining HCS, 24 h; share of cells brighter than vehicle mean+2SD. % tubulin-high responders, % at 10 µM. hit rate 0.83% among 200,000;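 active means plate Z-score above 3 for both tubulin-high and condensed-nucleus cell shares, with cell loss under 80%, at 10 µM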;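 further: anti alpha tubulin signal scored within the nucleus-defined area of each cell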
# b-catenin transl = modulators of beta-catenin nuclear translocation. HeLa beta-catenin nuclear translocation, immunofluorescence imaging. nuclear translocation activity, % at 5 µM. hit rate 0.3% among 190,000;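 active means nuclear translocation activity above 50% at 5 µM, with a well cell count of 50 or more; inconclusive means wells under 50 cells across six images, flagged as toxic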;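 further: per-cell ratio of nuclear to cytoplasmic median beta-catenin stain intensity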
#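 System: HeLa cells, endogenous beta-catenin; compound dosing: 5 µM primary single dose, 0.1% DMSO, 0.02–20 µM confirmation series; incubation: 24 h compound exposure at 37°C, 5% CO2; signal: beta-catenin immunofluorescence imaging with DAPI; evaluation: % activation, nuclear-to-cytoplasmic median beta-catenin signal ratio per cell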
# BaF3 tox = parental Ba/F3 viability inhibition as JAK2V617F counter-screen | CellTiter-Glo ATP luminescence | hit rate 1.1% among 220,000 | inhibition, % at 5.6 µM;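 active means inhibition above a per-campaign cutoff, the mean inhibition of all tested compounds plus 3 SD, cut at about 27% in these data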
# Ba/F3 V617F tox = lowers viability of Ba/F3 cells expressing EpoR and JAK2V617F. ATP luminescence. inhibition, % at 5.6 µM. hit rate 1.1% among 220,000;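 active means inhibition above the campaign mean plus 3 SD over all tested compounds, cut at about 24% in these data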;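 further: cytokine-independent growth of Ba/F3 cells driven by EpoR plus mutant JAK2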
# Lmaj promast 1uM = blocks Leishmania major promastigote growth at 1 uM, repeat screen | shares compounds with L major viab | L. major promastigote growth, resazurin fluorescence, 48 h | inhibition, % at 1 µM | hit rate 13% among 1,100;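 active means inhibition above about 50% in both repeat tests, limit read from the data; inconclusive means one repeat under the set limit, the other over it; inactive means both repeats under the set limit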
# A number is an active result; - = inactive; ? = inconclusive; . = no result given; ! = not confirmed by another sample.
SMILES,L major viab,APP 5UTR inh,MT stabilize HCS,b-catenin transl,BaF3 tox,Ba/F3 V617F tox,Lmaj promast 1uM
CCOC(=O)c1cnc2c(OC)cccc2c1Nc1ccc2c(c1)OCCO2,52.9,-,-,-,-,-,-
COc1cc(CNCC(C)C)cc(Br)c1OCC(=O)Nc1ccccc1,100.4,-,-,-,-,-,-
CCC(C)NC(=O)c1[nH]c(C)c(C(=O)OC)c1C (configuration not stated),-,-,-,-,-,-,.
CNCCC(Oc1ccc(C(F)(F)F)cc1)c1ccccc1 (configuration not stated),89.9,-,-,.,-,-,-
CCOC(=O)c1ccc(N=c2sc(C(=O)OC)cc(=O)n2Cc2ccco2)cc1,99.6,-,-,-,-,-,-
NC(=O)CC(NC(=O)Cc1cccc2ccccc12)c1ccc(N2CCN(c3ccc(F)cc3)CC2)c([N+](=O)[O-])c1 (configuration not stated),.,.,.,-,.,.,.
CC1=CC(C)C(COC(=O)CN2CCCCC2)C(C)C1 (configuration not stated),.,.,.,-,-,-,.
O=[N+]([O-])c1cccc(-c2nc(N3CCOCC3)c3ccccc3n2)c1,-,-,-,-,-,-,.
COc1ccc(CC(=O)OC(C)CN2CCCC2)cc1 (configuration not stated),99.5,-,-,-,-,-,-
CN(CCC#N)C(=O)c1ccc(CNS(=O)(=O)c2ccc(F)cc2)cc1,-,.,-,-,-,-,.
CCCC(=O)N1CCN(c2ccc(NC(=O)c3ccc(Br)o3)cc2)CC1,-,-,-,-,-,-,.
CC1CCCCN1C(=O)CNCC1CCCO1 (configuration not stated),-,-,-,-,-,-,.
CN1CCC(OC(=O)c2ccccc2Cl)CC1,75.8,-,-,-,-,-,-
CCCc1cc2c(cc1NC(=O)c1ccco1)OCO2,-,-,-,-,-,-,.
C=CCN(CC=C)C(=O)C(=O)c1cc(C)n(-c2ccc([N+](=O)[O-])cc2)c1C,97.5,-,-,.,-,-,-
Cc1ccc(C2=NNC(=O)C(c3ccc(Cl)cc3)C2)cc1 (configuration not stated),69.5,.,-,-,-,-,-
Cc1c(CCOC(=O)C23CC4(C)CC(C)(CC(C)(C4)C2)C3)sc[n+]1CC(=O)c1ccccc1,-,-,-,-,-,-,.
Cc1ccc2oc(=O)n(CC(=O)N3CCOCC3)c2c1,.,.,.,-,-,-,.
C[C@H]1CC[C@H]2C(=O)N3[C@H](c4ccccc4Br)[C@@H](C)CC[C@H]3C(=O)N2[C@@H]1c1ccccc1Br,100.0,-,-,-,-,-,-
CC(C)(C)c1ccc(-n2nc(C#N)c(Cl)cc2=O)cc1,100.5,94.5,-,-,-,-,92.3
CC(=O)O[C@@H]1C[C@H]2C(C)(C)C(=O)C=C[C@]2(C)[C@H]2CC[C@@]3(C)[C@H](c4ccoc4)OC(=O)[C@H]4O[C@]43[C@@]21C,100.3,-,-,.,-,-,93.9
Cn1cccc1/C=N/NC(=O)C12CC3CC(CC(C3)C1)C2,-,-,-,-,-,-,.
O=C(CSc1nncn1-c1ccccc1)NC1CCCc2ccccc21 (configuration not stated),-,-,-,-,-,-,.
CCN(CC)c1ccc(/C=N/NC(=O)c2cccc(S(=O)(=O)N3CCOCC3)c2)c(O)c1,100.1,60.3,-,-,-,-,-
C=CCN(CC=C)C(=O)c1c(OC)cccc1OC,-,-,-,-,-,-,.
SMILES,L major viab,APP 5UTR inh,MT stabilize HCS,b-catenin transl,BaF3 tox,Ba/F3 V617F tox,Lmaj promast 1uM
CC(C(=O)Nc1ccccc1-c1ccccc1)N1CCN(Cc2ccccc2)CC1 (configuration not stated),-,-,-,-,-,-,.
N#CC1=C(c2ccccc2)/C(=C/c2ccccc2)OC1=O,92.1,-,-,-,-,-,-
CCC(C)NC(=O)CNC(=S)N(Cc1ccccc1)Cc1cccnc1 (configuration not stated),75.4,-,-,-,-,-,-
CCCN(Cc1cc2ccc(C)cc2[nH]c1=O)S(=O)(=O)c1ccccc1,63.5,-,-,.,-,-,-
O=C(CCC(=O)N(CC(=O)NC1CCCC1)Cc1cccs1)Nc1nccs1,-,-,-,-,-,-,.
COc1ccc(N2CCN(C(CNC(=O)C(=O)NCCCn3ccnc3)c3ccco3)CC2)cc1 (configuration not stated),-,-,-,-,-,-,.
Cc1cc(C)c(S(=O)(=O)c2c(C)cccc2C)c(OCC(C)C)n1,95.7,.,-,-,-,-,?
Cc1ccc(OCC(O)CN2CCN(CC(O)COc3ccc(C)cc3)CC2)cc1 (configuration not stated),57.0,-,-,-,-,-,-
Cc1ccc2nc(/C(C#N)=C\c3ccc(N4CCCCC4)c([N+](=O)[O-])c3)[nH]c2c1,97.3,-,-,-,-,-,-
C/C(=N\O)C(C)(C)Nc1ccc(Br)cc1,.,.,.,-,-,-,.
CNC(=O)COC(=O)c1ccccc1Nc1ccccc1,-,-,-,-,-,-,.
Cc1cc(/C=N/n2cnnc2)c(C)n1-c1cccc(Cl)c1,85.1,-,-,-,-,-,-
Clc1ccc(Nc2ccc(-n3ccnc3)nn2)cc1Cl,50.6,-,-,-,-,-,-
O=C(Nc1ccccc1)N(Cc1ccccc1)CC(O)C(F)(F)F (configuration not stated),-,-,-,.,-,-,.
O=C1CCC(=O)N1CCC(c1ccc(F)cc1)c1ccco1 (configuration not stated),-,-,-,.,-,-,.
COc1ccc(SCCC(=O)NCc2ccncc2)cc1,.,.,.,-,-,-,.
COc1ccc(C(=O)COc2ccc(F)cc2)c(O)c1,.,-,.,-,-,-,.
CCCc1n[nH]c2c1/C(=N/O)CC(c1ccccc1)C2 (configuration not stated),80.9,-,-,-,-,-,59.1
COc1ccc(-c2cc(C(=O)O)c3c(C)nn(-c4ccccn4)c3n2)cc1,-,-,-,-,-,-,.
Cc1cccc(Cn2nnc3c2C(=O)c2ccccc2C3=O)c1,100.0,-,-,-,-,-,-
COc1ccccc1-n1c(=O)[nH]c2c(C(N)=O)nc(C3CCCCC3)nc21,84.0,-,-,-,-,-,-
CCc1ccc2nc3c(c(C(=O)O)c2c1)CCC3,-,-,-,-,-,-,.
Cc1c(C(=O)Nc2ccncc2)sc2nc(-c3ccc(F)cc3)cn12,98.9,-,-,-,-,-,-
CN(C(=O)c1ccc2c(c1)SC1=NS(=O)(=O)CCN12)C(c1ccccc1)c1ccccc1,74.7,-,-,-,-,-,-
Cc1ccc(-n2cc(CN(C)CCc3cn[nH]c3)c(-c3cccc(C)c3)n2)cc1,64.7,-,-,-,-,-,-
COC(=O)c1cc2ccsc2n1Cc1nc(-c2ccc(OC)cc2)oc1C,99.9,-,-,.,-,-,93.5
Cn1c(N2CCN(C(=O)NC34CC5CC(CC(C5)C3)C4)CC2)nc2ccccc21,-,-,-,-,-,-,.
CCOC(=O)c1ccc2ncc(C(=O)OCC)c(NCc3ccco3)c2c1,56.9,-,-,-,-,-,-
